Experimental data reported in PMC12486158 (Analytical biochemistry, 2025).

Assays:
Type in all cases: biochemical
[1] = molecular target: T1, Homo sapiens SAMHD1 (Homo sapiens, UniProt Q9Y3Z3); test: Tight-binding inhibition of SAMHD1; settings: read-out: Ki (Morrison equation, tight-binding); 100 nM SAMHD1, 500 μM dTTP (5×KM), eq. 4 & 5
[2] = molecular target: T1, Homo sapiens SAMHD1; test: Lineweaver-Burk plot and mechanism of inhibition of SAMHD1
In short: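 Same GTP/dATP pre-activation and coupled MESG/PNP/Ppx1/PPase system. Final: 100 nM SAMHD1, 10 μM GTP, 500 nM dATP, 5 mM MgCl2. Reactions started with inhibitor (up to 4 μM) premixed into dTTP stocks of 0.625–10 mM. A360 followed for 20 min. Initial rates shown as a double-reciprocal plot and globally fitted to a competitive-inhibition equation for Kis. Mean ± SD of three independent experiments.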

[3] = molecular target: T1, Homo sapiens SAMHD1; test: Steady-state kinetics of activated SAMHD1 with dTTP; settings: read-out: KM of dTTP; 100 nM SAMHD1 activated with GTP and dATP, dTTP 8.4-500 μM
In short: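 Recombinant SAMHD1 (HisTrap, then size-exclusion purified) pre-activated stepwise with GTP then dATP, diluted, and mixed with MESG/PNP/Ppx1/PPase coupling cocktail. Final: 100 nM enzyme, 10 μM GTP, 500 nM dATP, 500 μM MESG, […], 10 nM Ppx1 and PPase. Buffer: HEPES pH 8.0, NaCl, MgCl2, TCEP, glycerol. dTTP 8.4–500 μM. A360 over 20 min. Rates corrected for 3 Pi/dTTP. Michaelis-Menten fit. Three independent experiments.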

T1 sequence (Q9Y3Z3 114-626): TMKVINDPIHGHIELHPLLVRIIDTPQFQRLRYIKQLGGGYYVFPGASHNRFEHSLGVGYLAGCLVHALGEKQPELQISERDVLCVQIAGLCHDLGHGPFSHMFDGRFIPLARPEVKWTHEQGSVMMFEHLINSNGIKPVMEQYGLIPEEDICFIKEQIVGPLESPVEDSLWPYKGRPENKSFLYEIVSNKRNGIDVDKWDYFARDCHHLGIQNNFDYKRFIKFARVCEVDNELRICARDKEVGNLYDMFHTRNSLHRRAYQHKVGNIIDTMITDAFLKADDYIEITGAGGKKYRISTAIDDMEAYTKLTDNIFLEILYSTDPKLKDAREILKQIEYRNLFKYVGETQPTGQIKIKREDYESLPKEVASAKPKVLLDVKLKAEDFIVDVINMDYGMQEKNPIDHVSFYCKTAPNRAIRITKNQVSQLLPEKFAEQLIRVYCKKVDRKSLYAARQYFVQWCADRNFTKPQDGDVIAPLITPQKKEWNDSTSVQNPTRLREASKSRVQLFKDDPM

| SMILES | Ki [1] [nM] | Mode of inhibition ([2]; double-reciprocal Lineweaver-Burk plot, varied dTTP) | Kis (global inhibition constant, competitive fit) ([2]; varied dTTP and dGPNPP (up to 4 μM), global fit) [nM] | Km [3] [µM] |
| --- | --- | --- | --- | --- |
| Nc1ccn([C@H]2C[C@H](O)[C@@H](COP(=O)(O)NP(=O)(O)OP(=O)(O)O)O2)c(=O)n1 [dCPNPP, 2'-Deoxycytidine-5'-[(α,β)-imido]triphosphate] | 67 ± 8 |  |  |  |
| Nc1nc2c(ncn2[C@H]2C[C@H](O)[C@@H](COP(=O)(O)NP(=O)(O)OP(=O)(O)O)O2)c(=O)[nH]1 [dGPNPP, 2'-Deoxyguanosine-5'-[(α,β)-imido]triphosphate] | 25 ± 7 | competitive inhibition | 53 ± 7.0 |  |
| Cc1cn([C@H]2C[C@H](O)[C@@H](COP(=O)(O)OP(=O)(O)OP(=O)(O)O)O2)c(=O)[nH]c1=O [dTTP, 2’-Deoxythymidine-5’-triphosphate] |  |  |  | 102 ± 9.4 |
